Assay type in all cases: functional, cell-based
The test system of one assay is A549. Put plainly: Cytotoxicity against human A549 cells after 2 days by MTT assay. In a few lines: (§1)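 Cells were seeded at 5 × 10³ per well and exposed to eight compound concentrations (50, 25, 12.5, 6.25, 3.13, 1.56, 0.78, 0.39), with positive and blank controls. Incubation was 2 days at 37 °C and 5% CO₂. MTT (5 mg/mL stock) was then added for 4 h. After the supernatant was removed, formazan was dissolved in DMSO for 20 min at room temperature. OD was read at 570 nm, and viability was expressed as % of compound-free medium controls.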
(Tetrazolium dyes change colour on reduction, which living cells bring about.)

The subject of a further assay is L1210. Put plainly: Cytotoxicity against mouse L1210 cells after 2 days by MTT assay. In a few lines: as §1
Another assay relates to K562. Put plainly: Cytotoxicity against human K562 cells after 2 days by MTT assay. In a few lines: as §1

pIC50: −log10 of the molar value.

Consider `COc1cc2c3cc1Oc1c(OC)c(OC)cc4c1[C@@H](Cc1ccc(O[C@@H]5O[C@H](CO)[C@@H](O[C@@H]6O[C@H](CO)[C@@H](O)[C@H](O)[C@H]6O)[C@H](O)[C@H]5O)c(c1)Oc1ccc(cc1)C[C@@H]3N(C)CC2)N(C)CC4`, for which the pIC50 is at most 4.30 in the assay with A549 (Homo sapiens, A549, 48 h); 4.97 in the assay with L1210 (Mus musculus, L1210, 48 h); at most 4.30 in the assay with K562 (Homo sapiens, K562, 48 h).

In the case of `COc1cc2c3cc1Oc1c(OC)c(OC)cc4c1[C@@H](Cc1ccc(O[C@@H]5O[C@H](COC(C)=O)[C@H](OC(C)=O)[C@H](OC(C)=O)[C@H]5OC(C)=O)c(c1)Oc1ccc(cc1)C[C@@H]3N(C)CC2)N(C)CC4`, the pIC50 in the assay with A549 (Homo sapiens, A549, 48 h) was 4.37; in the assay on L1210 (Mus musculus, L1210, 48 h), 5.66; in the assay with K562 (Homo sapiens, K562, 48 h), 5.69.

On to `COc1cc2c3cc1Oc1c(OC)c(OC)cc4c1[C@@H](Cc1ccc(O[C@H]5O[C@@H](COC(C)=O)[C@H](OC(C)=O)[C@@H](OC(C)=O)[C@@H]5OC(C)=O)c(c1)Oc1ccc(cc1)C[C@@H]3N(C)CC2)N(C)CC4`, for which the pIC50 in the assay on A549 (Homo sapiens, A549, 48 h) is at most 4.30; in the assay on L1210 (Mus musculus, L1210, 48 h), 5.56; in the assay on K562 (Homo sapiens, K562, 48 h), at most 4.30.

For the molecule `COc1cc2c3cc1Oc1c(OC)c(OC)cc4c1[C@@H](Cc1ccc(O[C@@H]5O[C@H](COC(C)=O)[C@@H](O[C@@H]6O[C@H](COC(C)=O)[C@@H](OC(C)=O)[C@H](OC(C)=O)[C@H]6OC(C)=O)[C@H](OC(C)=O)[C@H]5OC(C)=O)c(c1)Oc1ccc(cc1)C[C@@H]3N(C)CC2)N(C)CC4` [listing 1 of 2 here], the pIC50 with A549 (Homo sapiens, A549, 48 h) is 4.56; with L1210 (l1210) it was 6.52; in the assay with K562 (k562), 5.65.

Take `COc1cc2c3cc1Oc1c(OC)c(OC)cc4c1[C@@H](Cc1ccc(O[C@@H]5O[C@H](COC(C)=O)[C@@H](OC(C)=O)[C@H](OC(C)=O)[C@H]5OC(C)=O)c(c1)Oc1ccc(cc1)C[C@@H]3N(C)CC2)N(C)CC4`: the pIC50 in the assay with A549 (Homo sapiens, A549, 48 h) is 4.53; in the assay on L1210 (Mus musculus, L1210, 48 h), 6.24; in the assay with K562 (Homo sapiens, K562, 48 h), 5.71.

Take `COc1cc2c3cc1Oc1c(OC)c(OC)cc4c1[C@@H](Cc1ccc(O[C@@H]5OC[C@@H](OC(C)=O)[C@H](OC(C)=O)[C@H]5OC(C)=O)c(c1)Oc1ccc(cc1)C[C@@H]3N(C)CC2)N(C)CC4`: the pIC50 is at most 4.30 in the assay on A549 (Homo sapiens, A549, 48 h); 5.90 in the assay with L1210 (Mus musculus, L1210, 48 h); 5.81 in the assay with K562 (Homo sapiens, K562, 48 h).

Take `COc1cc2c3cc1Oc1c(OC)c(OC)cc4c1[C@@H](Cc1ccc(O[C@@H]5O[C@H](COC(C)=O)[C@@H](O[C@@H]6O[C@H](COC(C)=O)[C@@H](OC(C)=O)[C@H](OC(C)=O)[C@H]6OC(C)=O)[C@H](OC(C)=O)[C@H]5OC(C)=O)c(c1)Oc1ccc(cc1)C[C@@H]3N(C)CC2)N(C)CC4` [listing 2 of 2 here]: the pIC50 in the assay with A549 (a549) was at most 4.30; in the assay with L1210 (l1210) it was 5.73; in the assay with K562 (k562), at most 4.30.

As to `COc1cc2c3cc1Oc1c(OC)c(OC)cc4c1[C@@H](Cc1ccc(O[C@@H]5O[C@H](COC(C)=O)[C@@H](O[C@@H]6O[C@H](COC(C)=O)[C@H](OC(C)=O)[C@H](OC(C)=O)[C@H]6OC(C)=O)[C@H](OC(C)=O)[C@H]5OC(C)=O)c(c1)Oc1ccc(cc1)C[C@@H]3N(C)CC2)N(C)CC4`, the pIC50 in the assay on A549 (Homo sapiens, A549, 48 h) was at most 4.30; in the assay with L1210 (Mus musculus, L1210, 48 h), 5.69; in the assay on K562 (Homo sapiens, K562, 48 h) it was 5.45.

Regarding `COc1cc2c3cc1Oc1c(OC)c(OC)cc4c1[C@@H](Cc1ccc(O)c(c1)Oc1ccc(cc1)C[C@@H]3N(C)CC2)N(C)CC4`, the pIC50 in the assay on A549 (Homo sapiens, A549, 48 h) was 4.40; with L1210 (Mus musculus, L1210, 48 h), 5.56; with K562 (Homo sapiens, K562, 48 h), 5.40.

One may read the pIC50 as the IC50 on a negative log10 scale, so that one unit is a factor of ten. Low values mean a high IC50, high ones a low IC50.

(Values after ChEMBL document CHEMBL2040730, “Synthesis of berbamine acetyl glycosides and evaluation of antitumor activity” (Eur J Med Chem, 2012).)
